According to ChEMBL document CHEMBL1152189, “Beta-C-glycosiduronic acids and beta-C-glycosyl compounds: new PTP1B inhibitors” (Bioorg Med Chem Lett, 2008):

Tests used:
[1] = molecular target: T1, Tyrosine-protein phosphatase non-receptor type 1 (Homo sapiens) (UniProt P18031); assay: Inhibition of recombinant PTP1B at 20 ug/mL
T1 sequence (whole entry): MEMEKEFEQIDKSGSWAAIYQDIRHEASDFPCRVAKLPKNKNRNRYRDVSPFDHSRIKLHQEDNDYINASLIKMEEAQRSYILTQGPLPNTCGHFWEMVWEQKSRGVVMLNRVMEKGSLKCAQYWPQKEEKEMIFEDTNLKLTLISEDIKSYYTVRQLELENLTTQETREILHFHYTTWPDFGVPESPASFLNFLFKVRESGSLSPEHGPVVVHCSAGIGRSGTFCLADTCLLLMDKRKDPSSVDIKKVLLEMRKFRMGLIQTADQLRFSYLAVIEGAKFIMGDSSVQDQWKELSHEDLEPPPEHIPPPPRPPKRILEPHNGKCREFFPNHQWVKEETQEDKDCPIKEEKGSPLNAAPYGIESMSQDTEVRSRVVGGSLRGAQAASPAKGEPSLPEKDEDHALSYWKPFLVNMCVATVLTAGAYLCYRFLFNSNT
Method in brief: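 pNPP hydrolysis by recombinant enzyme in 50 mM MOPS pH 6.5 with 2 mM pNPP. Read continuously at 405 nm for 2 min at 30 °C, and initial rate taken from early linear region. Inhibitor tested at 20 μg/mL. Mean of three experiments.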

[2] = molecular target: T2, Tyrosine-protein phosphatase non-receptor type 1 (Homo sapiens, UniProt P18031); assay: Inhibition of recombinant PTP1B
T2 sequence (P18031 whole entry): T1 sequence (whole entry)
Method in brief: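 Recombinant enzyme, 30 nM, with 2 mM pNPP in 50 mM MOPS pH 6.5. Hydrolysis followed continuously at 405 nm for 2 min at 30 °C, and initial rate taken from early linear region. Inhibitor diluted around estimated IC50. IC50 from nonlinear fit of % inhibition vs [I] with Hill equation. Mean of three experiments, SD given.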

SMILES | inhibition [1] [%] | IC50 [2] [µM]
COc1ccc(OC)c([C@@H]2O[C@H](CNC(=O)c3ccccc3)[C@@H](OC(C)=O)[C@H](OC(=O)c3ccccc3)[C@H]2OC(=O)c2ccccc2)c1 | 83.4 | 4.52
O=C1C=CC(=O)C([C@@H]2O[C@H](CNC(=O)c3ccccc3)[C@@H](O)[C@H](OC(=O)c3ccccc3)[C@H]2OC(=O)c2ccccc2)=C1 | 94.1 | 5.27
CC(=O)O[C@@H]1[C@@H](OC(C)=O)[C@H](C2=CC(=O)c3ccccc3C2=O)O[C@H](C(=O)O)[C@H]1OC(C)=O | 83.1 | 15.9
COc1ccc(OC)c([C@@H]2O[C@H](CNC(=O)c3ccccc3)[C@@H](OC(C)=O)[C@H](OC(C)=O)[C@H]2OC(C)=O)c1 | 12.1 | –
CC(=O)O[C@H]1[C@@H](OC(C)=O)[C@@H](C(=O)O)O[C@@H](C2=CC(=O)C=CC2=O)[C@@H]1OC(C)=O | 70.3 | 27.6
COc1ccc(OC)c([C@@H]2O[C@H](CNC(=O)c3ccccc3)[C@@H](O)[C@H](OC(=O)c3ccccc3)[C@H]2OC(=O)c2ccccc2)c1 | 94.9 | 4.13
CC(=O)O[C@@H]1[C@@H](OC(C)=O)[C@H](C2=CC(=O)C=CC2=O)O[C@H](CNC(=O)c2ccccc2)[C@H]1OC(C)=O | 26.6 | –
CC(=O)O[C@H]1[C@@H](OC(C)=O)[C@@H](C(=O)O)O[C@@H](C2=CC(=O)c3ccccc3C2=O)[C@@H]1OC(C)=O | 88.2 | 16.6

Further lines, results first:

inhibition [1] [%] | IC50 [2] [µM] | SMILES
92.1 | 0.77 | COc1cc([C@@H]2O[C@H](CNC(=O)c3ccccc3C(=O)O)[C@@H](OC(=O)c3ccccc3)[C@H](OC(=O)c3ccccc3)[C@H]2OC(=O)c2ccccc2)c(OC)c2ccccc12
96.5 | 2.36 | COc1cc([C@@H]2O[C@H](CN=[N+]=[N-])[C@@H](OC(=O)c3ccccc3)[C@H](OC(=O)c3ccccc3)[C@H]2OC(=O)c2ccccc2)c(OC)c2ccccc12
99.5 | 1.12 | O=C(O[C@H]1[C@@H](OC(=O)c2ccccc2)[C@@H](C(=O)O)O[C@@H](C2=CC(=O)c3ccccc3C2=O)[C@@H]1OC(=O)c1ccccc1)c1ccccc1
49.5 | – | COc1ccc(OC)c([C@@H]2O[C@H](COC(C)=O)[C@H](NC(=O)c3ccccc3C(=O)O)[C@H](OC(C)=O)[C@H]2OC(C)=O)c1
84.7 | 20.4 | CC(=O)O[C@@H]1[C@@H](OC(C)=O)[C@H](C2=CC(=O)C=CC2=O)O[C@H](C(=O)O)[C@H]1OC(C)=O
99.7 | 2.44 | COc1ccc(OC)c([C@@H]2O[C@H](CNC(=O)c3ccccc3C(=O)O)[C@@H](OC(=O)c3ccccc3)[C@H](OC(=O)c3ccccc3)[C@H]2OC(=O)c2ccccc2)c1
